In ChEMBL document CHEMBL2331220, “Benzimidazole clubbed with triazolo-thiadiazoles and triazolo-thiadiazines: new anticancer agents” (2013):

Legend:
Type in all cases: functional
[1] = test system: SW-620; assay: Cytotoxicity against human SW620 cells after 48 hrs by SRB assay; conditions: SW-620, 48 h
Procedure, shortened: (§1)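 NCI 60-line five-dose screen: cells plated, held 24 h at 37 °C, 5% CO₂ before treatment, with a TCA-fixed time-zero plate. Five final concentrations (0.01–100 µM, 10-fold dilutions) for 48 h. Cells fixed with cold TCA (10% final) and stained with 0.4% SRB in 1% acetic acid. Dye dissolved in 10 mM Tris and read at 515 nm. GI₅₀, TGI and LC₅₀ taken from percent-growth curves.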

[2] = test system: UACC-257; assay: Cytotoxicity against human UACC257 cells after 48 hrs by SRB assay; conditions: UACC-257, 48 h; procedure, shortened: as §1
[3] = test system: SR; assay: Cytotoxicity against human SR cells after 48 hrs by SRB assay; procedure, shortened: as §1
[4] = test system: OVCAR-5; assay: Cytotoxicity against human OVCAR5 cells after 48 hrs by SRB assay; conditions: OVCAR-5, 48 h
Procedure, shortened: (§2)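 NCI 60-line five-dose screen. Cells were preincubated 24 h at 37 °C under 5% CO2 and 100% humidity, and time-zero plates were TCA-fixed when compound was added. Five 10-fold concentrations (0.01–100) were tested for 48 h. Cells were fixed with cold TCA (final 10%, 60 min, 4 °C), stained with 0.4% SRB for 10 min, and read at 515 nm. GI50, TGI and LC50 came from growth-percentage formulas, with out-of-range values given as > or <.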

[5] = test system: MCF7; assay: Cytotoxicity against human MCF7 cells after 48 hrs by SRB assay; conditions: MCF7, 48 h; procedure, shortened: as §2
[6] = test system: SK-MEL-2; assay: Cytotoxicity against human SK-MEL-2 cells after 48 hrs by SRB assay; conditions: SK-MEL-2, 48 h; procedure, shortened: as §2
[7] = test system: RPMI-8226; assay: Cytotoxicity against human RPMI8226 cells after 48 hrs by SRB assay; conditions: RPMI-8226, 48 h; procedure, shortened: as §2
[8] = test system: 786-0; assay: Cytotoxicity against human 786-0 cells after 48 hrs by SRB assay; conditions: 786-0, 48 h; procedure, shortened: as §2
[9] = test system: A549; assay: Cytotoxicity against human A549 cells after 48 hrs by SRB assay; conditions: A549, 48 h; procedure, shortened: as §2
[10] = test system: LOX IMVI; assay: Cytotoxicity against human LOXIMVI cells after 48 hrs by SRB assay; procedure, shortened: as §2
[11] = test system: UACC-62; assay: Cytotoxicity against human UACC62 cells after 48 hrs by SRB assay; conditions: UACC-62, 48 h; procedure, shortened: as §1
[12] = test system: SNB-75; assay: Cytotoxicity against human SNB75 cells after 48 hrs by SRB assay; conditions: SNB-75, 48 h; procedure, shortened: as §1
[13] = test system: NCI-H522; assay: Cytotoxicity against human NCI-H522 cells after 48 hrs by SRB assay; conditions: NCI-H522, 48 h; procedure, shortened: as §2
[14] = test system: SN12C; assay: Cytotoxicity against human SN12C cells after 48 hrs by SRB assay; procedure, shortened: as §1
[15] = test system: HT-29; assay: Cytotoxicity against human HT-29 cells after 48 hrs by SRB assay; conditions: HT-29, 48 h; procedure, shortened: as §2
[16] = test system: HCC 2998; assay: Cytotoxicity against human HCC2998 cells after 48 hrs by SRB assay; conditions: HCC 2998, 48 h; procedure, shortened: as §2
[17] = test system: SF-268; assay: Cytotoxicity against human SF268 cells after 48 hrs by SRB assay; conditions: SF-268, 48 h; procedure, shortened: as §2
[18] = Cytotoxicity against human EKVX cells after 48 hrs by SRB assay; procedure, shortened: as §2
[19] = test system: A498; assay: Cytotoxicity against human A498 cells after 48 hrs by SRB assay; conditions: A498, 48 h; procedure, shortened: as §2
[20] = read-out: LC50 (the source's name)
[21] = read-out: pLC50 (the source's name) (converted)

## O=C(CCc1nnc2sc(-c3ccc(Cl)cc3Cl)nn12)c1nc2ccccc2[nH]1
[1]; read-out: GI50
  GI50: 204 nM
[1]; [20]
  CC50: 2480 nM
[1]; read-out: TGI
  TGI: 545 nM
[1]; read-out: pGI50 (converted)
  GI50: 204 nM
[1]; [21]
  CC50: 2510 nM
[1]; read-out: pTGI (converted)
  TGI: 550 nM
[2]; read-out: GI50
  GI50: 2100 nM
[2]; read-out: LC50
  LC50: 22.5 µM
[2]; read-out: TGI
  TGI: 5.01 µM
[2]; read-out: pGI50 (converted)
  GI50: 2090 nM
[2]; read-out: pLC50 (converted)
  LC50: 22.4 µM
[2]; read-out: pTGI (converted)
  TGI: 5.01 µM
[3]; read-out: GI50
  GI50: 333 nM
[3]; [20]
  CC50: > 100 µM
[3]; read-out: TGI
  TGI: > 100 µM
[3]; read-out: pGI50 (converted)
  GI50: 331 nM
[3]; [21]
  CC50: > 100 µM
[3]; read-out: pTGI
  TGI: > 100 µM
[4]; read-out: GI50
  GI50: 1880 nM
[4]; [20]
  CC50: 8.39 µM
[4]; read-out: TGI
  TGI: 3.98 µM
[4]; read-out: pGI50 (converted)
  GI50: 1910 nM
[4]; [21]
  CC50: 8.32 µM
[4]; read-out: pTGI (converted)
  TGI: 3.98 µM
[5]; read-out: GI50
  GI50: 355 nM
[5]; read-out: LC50
  LC50: 5.97 µM
[5]; read-out: TGI
  TGI: 1500 nM
[5]; read-out: pGI50 (converted)
  GI50: 355 nM
[5]; read-out: pLC50 (converted)
  LC50: 6.03 µM
[5]; read-out: pTGI (converted)
  TGI: 1510 nM
[6]; read-out: GI50
  GI50: 1760 nM
[6]; [20]
  CC50: > 100 µM
[6]; read-out: TGI
  TGI: 6.67 µM
[6]; read-out: pGI50 (converted)
  GI50: 1780 nM
[6]; [21]
  CC50: > 100 µM
[6]; read-out: pTGI (converted)
  TGI: 6.61 µM
[7]; read-out: GI50
  GI50: 352 nM
[7]; [20]
  CC50: > 100 µM
[7]; read-out: TGI
  TGI: 1760 nM
[7]; read-out: pGI50 (converted)
  GI50: 355 nM
[7]; [21]
  CC50: > 100 µM
[7]; read-out: pTGI (converted)
  TGI: 1780 nM
[8]; read-out: GI50
  GI50: 1590 nM
[8]; read-out: LC50
  LC50: 5.92 µM
[8]; read-out: TGI
  TGI: 3.06 µM
[8]; read-out: pGI50 (converted)
  GI50: 1580 nM
[8]; read-out: pLC50 (converted)
  LC50: 5.89 µM
[8]; read-out: pTGI (converted)
  TGI: 3.09 µM
[9]; read-out: GI50
  GI50: 2070 nM
[9]; [20]
  CC50: > 100 µM
[9]; read-out: TGI
  TGI: 5.63 µM
[9]; read-out: pGI50 (converted)
  GI50: 2090 nM
[9]; [21]
  CC50: > 100 µM
[9]; read-out: pTGI (converted)
  TGI: 5.62 µM
[10]; read-out: GI50
  GI50: 363 nM
[10]; read-out: TGI
  TGI: 1590 nM
[10]; read-out: pGI50 (converted)
  GI50: 363 nM
[10]; read-out: pTGI (converted)
  TGI: 1580 nM
[11]; read-out: GI50
  GI50: 1060 nM
[11]; read-out: LC50
  LC50 (concentration giving 50% net cell kill): 5.61 µM
[11]; read-out: TGI
  TGI: 2440 nM
[11]; read-out: pGI50 (converted)
  GI50: 1070 nM
[11]; read-out: pLC50 (converted)
  LC50 (concentration giving 50% net cell kill): 5.62 µM
[11]; read-out: pTGI (converted)
  TGI: 2450 nM
[12]; read-out: GI50
  GI50: 1960 nM
[12]; [20]
  CC50: 17.1 µM
[12]; read-out: TGI
  TGI: 4.65 µM
[12]; read-out: pGI50 (converted)
  GI50: 1950 nM
[12]; [21]
  CC50: 17 µM
[12]; read-out: pTGI (converted)
  TGI: 4.68 µM
[13]; read-out: GI50
  GI50: 1280 nM
[13]; [20]
  CC50: 6.82 µM
[13]; read-out: TGI
  TGI: 2960 nM
[13]; read-out: pGI50 (converted)
  GI50: 1290 nM
[13]; [21]
  CC50: 6.76 µM
[13]; read-out: pTGI (converted)
  TGI: 2950 nM
[14]; read-out: GI50
  GI50: 1230 nM
[14]; read-out: TGI
  TGI: 3.1 µM
[14]; read-out: pGI50 (converted)
  GI50: 1230 nM
[14]; read-out: pTGI (converted)
  TGI: 3.09 µM
[15]; read-out: GI50
  GI50: 362 nM
[15]; [20]
  CC50: > 100 µM
[15]; read-out: TGI
  TGI: 1810 nM
[15]; read-out: pGI50 (converted)
  GI50: 363 nM
[15]; [21]
  CC50: > 100 µM
[15]; read-out: pTGI (converted)
  TGI: 1820 nM
[16]; read-out: GI50
  GI50: 1630 nM
[16]; [20]
  CC50: 6.29 µM
[16]; read-out: TGI
  TGI: 3.2 µM
[16]; read-out: pGI50 (converted)
  GI50: 1620 nM
[16]; [21]
  CC50: 6.31 µM
[16]; read-out: pTGI (converted)
  TGI: 3.16 µM
[17]; read-out: GI50
  GI50: 740 nM
[17]; [20]
  CC50: 5.15 µM
[17]; read-out: TGI
  TGI: 2140 nM
[17]; read-out: pGI50 (converted)
  GI50: 741 nM
[17]; [21]
  CC50: 5.13 µM
[17]; read-out: pTGI (converted)
  TGI: 2140 nM
[18]; read-out: GI50
  GI50: 1530 nM
[18]; read-out: TGI
  TGI: 3.69 µM
[18]; read-out: pGI50 (converted)
  GI50: 1550 nM
[18]; read-out: pTGI (converted)
  TGI: 3.72 µM
[19]; read-out: GI50
  GI50: 1100 nM
[19]; read-out: LC50
  LC50 (concentration giving 50% net cell kill): 4.89 µM
[19]; read-out: TGI
  TGI: 2320 nM
[19]; read-out: pGI50 (converted)
  GI50: 1100 nM
[19]; read-out: pLC50 (converted)
  LC50 (concentration giving 50% net cell kill): 4.9 µM
[19]; read-out: pTGI (converted)
  TGI: 2340 nM
